# Reference: ChEMBL document CHEMBL4689842, “EUbOPEN Chemogenomics Library wave 1” (2021)
# Tests used:
# [1] = test system: U2OS; assay: Multiplex assay against U2OS; format: toxicity, cell-based; settings: human
# Summary of the method: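 Imaging took place on a CQ1 microscope at 37°C and 5% CO2 once compound had been added to live cells stained at seeding with Hoechst33342, BioTracker Green Microtubule Cytoskeleton Dye, MitoTracker Red and Annexin V Alexa Fluor 680. CellPathfinder machine-learning gating classed cells as Hoechst high-intensity objects or normal cells, classed normal cells as having healthy, pyknosed or fragmented nuclei, and classed pyknosed cells as mitotic or apoptotic. Tubulin, mitochondrial-mass and membrane-permeability phenotypes are per cents of the healthy-nucleus cells.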
# [2] = test system: HEK-293T; assay: Incucyte cell viability with HEK293T; format: toxicity, cell-based; settings: human, 10 µM, compound concentration 10 uM; also: filed as whole numbers so only -1 and 0 and 1 occur
# [3] = 12 h, 1 µM, compound concentration 1 uM, replicate 1
# [4] = 12 h, 1 µM, compound concentration 1 uM, replicate 2
# [5] = 12 h, 10 µM, compound concentration 10 uM, replicate 1
# [6] = 12 h, 10 µM, compound concentration 10 uM, replicate 2
# [7] = 24 h, 1 µM, compound concentration 1 uM, replicate 1
# [8] = 24 h, 1 µM, compound concentration 1 uM, replicate 2
# [9] = 24 h, 10 µM, compound concentration 10 uM, replicate 1
# [10] = 24 h, 10 µM, compound concentration 10 uM, replicate 2
# [11] = 48 h, 1 µM, compound concentration 1 uM, replicate 1
# [12] = 48 h, 1 µM, compound concentration 1 uM, replicate 2
# [13] = 48 h, 10 µM, compound concentration 10 uM, replicate 1
# [14] = 48 h, 10 µM, compound concentration 10 uM, replicate 2
compound,measurement,setting,value
Cc1cc2c(cc1N1C(=O)c3cccc4c(CCCO)ccc(c34)C1=O)n(C)c(=O)n2C,Population Apoptotic (%),[1]; [3],50%
same,Population Fragmented Nuclei (%),[1]; [3],11%
same,Population Healthy Nuclei (%),[1]; [3],82%
same,Population Hoechst High Intensity Objects (%),[1]; [3],6%
same,Population Membrane Permeable-Phenotype (%),[1]; [3],4%
same,Population Mitochondria Different-Phenotype (%),[1]; [3],7%
same,Population Mitotic Cells (%),[1]; [3],50%
same,Population Normal (%),[1]; [3],93%
same,Population Pyknosed Nuclei (%),[1]; [3],5%
same,Population Tubulin-Different-Phenotype (%),[1]; [3],6%
same,Total Cell Count,[1]; [3],179
same,Population Apoptotic (%),[1]; [4],0%
same,Population Fragmented Nuclei (%),[1]; [4],6%
same,Population Healthy Nuclei (%),[1]; [4],90%
same,Population Hoechst High Intensity Objects (%),[1]; [4],8%
same,Population Membrane Permeable-Phenotype (%),[1]; [4],1%
same,Population Mitochondria Different-Phenotype (%),[1]; [4],22%
same,Population Mitotic Cells (%),[1]; [4],100%
same,Population Normal (%),[1]; [4],91%
same,Population Pyknosed Nuclei (%),[1]; [4],3%
same,Population Tubulin-Different-Phenotype (%),[1]; [4],24%
same,Total Cell Count,[1]; [4],104
same,Population Apoptotic (%),[1]; [5],54%
same,Population Fragmented Nuclei (%),[1]; [5],11%
same,Population Healthy Nuclei (%),[1]; [5],72%
same,Population Hoechst High Intensity Objects (%),[1]; [5],6%
same,Population Membrane Permeable-Phenotype (%),[1]; [5],16%
same,Population Mitochondria Different-Phenotype (%),[1]; [5],44%
same,Population Mitotic Cells (%),[1]; [5],45%
same,Population Normal (%),[1]; [5],93%
same,Population Pyknosed Nuclei (%),[1]; [5],15%
same,Population Tubulin-Different-Phenotype (%),[1]; [5],68%
same,Total Cell Count,[1]; [5],166
same,Population Apoptotic (%),[1]; [6],37%
same,Population Fragmented Nuclei (%),[1]; [6],20%
same,Population Healthy Nuclei (%),[1]; [6],63%
same,Population Hoechst High Intensity Objects (%),[1]; [6],9%
same,Population Membrane Permeable-Phenotype (%),[1]; [6],29%
same,Population Mitochondria Different-Phenotype (%),[1]; [6],77%
same,Population Mitotic Cells (%),[1]; [6],62%
same,Population Normal (%),[1]; [6],90%
same,Population Pyknosed Nuclei (%),[1]; [6],16%
same,Population Tubulin-Different-Phenotype (%),[1]; [6],96%
same,Total Cell Count,[1]; [6],54
same,Population Apoptotic (%),[1]; [7],38%
same,Population Fragmented Nuclei (%),[1]; [7],11%
same,Population Healthy Nuclei (%),[1]; [7],80%
same,Population Hoechst High Intensity Objects (%),[1]; [7],3%
same,Population Membrane Permeable-Phenotype (%),[1]; [7],5%
same,Population Mitochondria Different-Phenotype (%),[1]; [7],18%
same,Population Mitotic Cells (%),[1]; [7],61%
same,Population Normal (%),[1]; [7],96%
same,Population Pyknosed Nuclei (%),[1]; [7],7%
same,Population Tubulin-Different-Phenotype (%),[1]; [7],10%
same,Total Cell Count,[1]; [7],176
same,Population Apoptotic (%),[1]; [8],40%
same,Population Fragmented Nuclei (%),[1]; [8],7%
same,Population Healthy Nuclei (%),[1]; [8],87%
same,Population Membrane Permeable-Phenotype (%),[1]; [8],0%
same,Population Mitochondria Different-Phenotype (%),[1]; [8],27%
same,Population Mitotic Cells (%),[1]; [8],60%
same,Population Pyknosed Nuclei (%),[1]; [8],5%
same,Population Tubulin-Different-Phenotype (%),[1]; [8],17%
same,Total Cell Count,[1]; [8],96
same,Population Apoptotic (%),[1]; [9],59%
same,Population Fragmented Nuclei (%),[1]; [9],15%
same,Population Healthy Nuclei (%),[1]; [9],70%
same,Population Hoechst High Intensity Objects (%),[1]; [9],3%
same,Population Membrane Permeable-Phenotype (%),[1]; [9],5%
same,Population Mitochondria Different-Phenotype (%),[1]; [9],35%
same,Population Mitotic Cells (%),[1]; [9],40%
same,Population Normal (%),[1]; [9],96%
same,Population Pyknosed Nuclei (%),[1]; [9],14%
same,Population Tubulin-Different-Phenotype (%),[1]; [9],38%
same,Total Cell Count,[1]; [9],159
same,Population Apoptotic (%),[1]; [10],80%
same,Population Fragmented Nuclei (%),[1]; [10],18%
same,Population Healthy Nuclei (%),[1]; [10],62%
same,Population Hoechst High Intensity Objects (%),[1]; [10],11%
same,Population Membrane Permeable-Phenotype (%),[1]; [10],41%
same,Population Mitochondria Different-Phenotype (%),[1]; [10],76%
same,Population Mitotic Cells (%),[1]; [10],20%
same,Population Normal (%),[1]; [10],88%
same,Population Pyknosed Nuclei (%),[1]; [10],18%
same,Population Tubulin-Different-Phenotype (%),[1]; [10],76%
same,Total Cell Count,[1]; [10],61
same,Population Apoptotic (%),[1]; [11],65%
same,Population Fragmented Nuclei (%),[1]; [11],16%
same,Population Healthy Nuclei (%),[1]; [11],72%
same,Population Hoechst High Intensity Objects (%),[1]; [11],3%
same,Population Membrane Permeable-Phenotype (%),[1]; [11],4%
same,Population Mitochondria Different-Phenotype (%),[1]; [11],43%
same,Population Mitotic Cells (%),[1]; [11],35%
same,Population Normal (%),[1]; [11],96%
same,Population Pyknosed Nuclei (%),[1]; [11],11%
same,Population Tubulin-Different-Phenotype (%),[1]; [11],16%
same,Total Cell Count,[1]; [11],187
same,Population Apoptotic (%),[1]; [12],66%
same,Population Fragmented Nuclei (%),[1]; [12],6%
same,Population Healthy Nuclei (%),[1]; [12],90%
same,Population Hoechst High Intensity Objects (%),[1]; [12],10%
same,Population Membrane Permeable-Phenotype (%),[1]; [12],9%
same,Population Mitochondria Different-Phenotype (%),[1]; [12],49%
same,Population Mitotic Cells (%),[1]; [12],33%
same,Population Normal (%),[1]; [12],89%
same,Population Pyknosed Nuclei (%),[1]; [12],3%
same,Population Tubulin-Different-Phenotype (%),[1]; [12],28%
same,Total Cell Count,[1]; [12],103
same,Population Apoptotic (%),[1]; [13],79%
same,Population Fragmented Nuclei (%),[1]; [13],20%
same,Population Healthy Nuclei (%),[1]; [13],53%
same,Population Hoechst High Intensity Objects (%),[1]; [13],1%
same,Population Membrane Permeable-Phenotype (%),[1]; [13],12%
same,Population Mitochondria Different-Phenotype (%),[1]; [13],32%
same,Population Mitotic Cells (%),[1]; [13],20%
same,Population Normal (%),[1]; [13],98%
same,Population Pyknosed Nuclei (%),[1]; [13],25%
same,Population Tubulin-Different-Phenotype (%),[1]; [13],14%
same,Total Cell Count,[1]; [13],154
same,Population Apoptotic (%),[1]; [14],88%
same,Population Fragmented Nuclei (%),[1]; [14],22%
same,Population Healthy Nuclei (%),[1]; [14],45%
same,Population Hoechst High Intensity Objects (%),[1]; [14],8%
same,Population Membrane Permeable-Phenotype (%),[1]; [14],46%
same,Population Mitochondria Different-Phenotype (%),[1]; [14],57%
same,Population Mitotic Cells (%),[1]; [14],11%
same,Population Normal (%),[1]; [14],91%
same,Population Pyknosed Nuclei (%),[1]; [14],31%
same,Population Tubulin-Different-Phenotype (%),[1]; [14],30%
same,Total Cell Count,[1]; [14],62
same,Growth Rate,"[2]; 0 h, replicate number 1, timepoint 0 hours",1
same,Growth Rate,"[2]; 24 h, replicate number 1, timepoint 24 hours",1
